Assay results from ChEMBL document CHEMBL1138628, “Synthesis, in vitro and computational studies of protein tyrosine phosphatase 1B inhibition of a small library of 2-arylsulfonylaminobenzothiazoles with antihyperglycemic activity” (Bioorg Med Chem, 2009).
One block for each compound: values may come before it. The source made the active and inactive calls. The rule behind the calls is not given here.

Tests used:
Rattus norvegicus = test: Antihyperglycemic activity against STZ-nicotinamide-induced diabetes in overnight fasted Wistar rat assessed as decrease in glycemia at 100 mg/kg, administered intragastrically after 5 to 7 hrs by glucose oxidase method; assay type: functional
In short: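 Male Wistar rats (200–250 g) made diabetic by i.p. nicotinamide 110 mg/kg (saline), then 15 min later i.p. streptozotocin 65 mg/kg (citrate pH 4.5), after overnight fast; hyperglycemia confirmed at 72 h. Test compounds 100 mg/kg or glibenclamide 5 mg/kg given orally as 1% Tween 80 suspension, n = 5. Caudal vein glucose (glucose oxidase glucometer) at 0, 1, 3, 5, 7 h; % variation versus 0 h.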

[1] = target: T1, Tyrosine-protein phosphatase non-receptor type 1 (Homo sapiens) (UniProt P18031); test: Inhibition of human recombinant PTP1B expressed in Escherichia coli TB1 assessed as residual activity at 40 uM
T1 sequence (whole entry): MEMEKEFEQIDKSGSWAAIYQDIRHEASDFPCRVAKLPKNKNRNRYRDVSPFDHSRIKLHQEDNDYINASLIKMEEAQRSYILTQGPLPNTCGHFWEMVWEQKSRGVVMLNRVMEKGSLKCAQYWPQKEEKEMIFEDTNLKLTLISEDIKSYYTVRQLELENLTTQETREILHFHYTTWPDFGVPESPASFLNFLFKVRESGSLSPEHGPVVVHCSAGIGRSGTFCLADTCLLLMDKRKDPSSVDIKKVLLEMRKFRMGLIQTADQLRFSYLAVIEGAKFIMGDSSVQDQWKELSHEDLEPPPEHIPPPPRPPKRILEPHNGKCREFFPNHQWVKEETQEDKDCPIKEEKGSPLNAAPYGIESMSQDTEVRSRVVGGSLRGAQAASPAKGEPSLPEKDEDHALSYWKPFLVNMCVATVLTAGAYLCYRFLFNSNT
In short: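 Single-point screen at 37 °C, pH 7.0: compound at 40 µM final (from 20 mM DMSO solution) in buffer with 2 mM pNPP. Reaction started with 0.16 µg human recombinant PTP-1B in 1 ml. p-Nitrophenol read at 400 nm. Residual activity given as % of DMSO control; quadruplicate.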

[2] = target: T2, Tyrosine-protein phosphatase non-receptor type 1 (Homo sapiens, UniProt P18031); test: Inhibition of human recombinant PTP1B expressed in Escherichia coli TB1 by double reciprocal plot analysis
T2 sequence (P18031 whole entry): T1 sequence (whole entry)
In short: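 Initial hydrolysis rates at 37 °C, pH 7.0, across pNPP 0.5–40 mM, with several inhibitor concentrations (e.g. 0, 5, 10, 20, 30 µM). Data analysed as Lineweaver–Burk (1/v vs 1/[S]) plots to assign inhibition type; quadruplicate.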

[3] = target: T1, Tyrosine-protein phosphatase non-receptor type 1 (Homo sapiens); test: Inhibition of human recombinant PTP1B expressed in Escherichia coli TB1-catalyzed hydrolysis of p-nitrophenyl phosphate assessed as decrease in hydrolysis rate preincubated for 30 mins by slow binding assay
In short: (§1)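 Time-course of pNPP hydrolysis by recombinant PTP-1B at several inhibitor concentrations, with p-nitrophenol release followed continuously at 400 nm. Initial rates and curve linearity examined, either without enzyme–inhibitor preincubation or after 30 min preincubation.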

[4] = target: T1, Tyrosine-protein phosphatase non-receptor type 1 (Homo sapiens); test: Inhibition of human recombinant PTP1B expressed in Escherichia coli TB1-catalyzed hydrolysis of p-nitrophenyl phosphate assessed as decrease in hydrolysis rate by slow binding assay; in short: as §1
[5] = target: T2, Tyrosine-protein phosphatase non-receptor type 1; test: Inhibition of human recombinant PTP1B expressed in Escherichia coli TB1 assessed as residual activity
In short: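 Tagged human PTP-1B produced in E. coli TB1 from pGEX-2T, affinity-purified, thrombin-cleaved, gel-filtered. Run at 37 °C, pH 7.0, in 0.075 M β,β-dimethylglutarate with 1 mM EDTA and 1 mM DTT, substrate 2 mM pNPP (Km). IC50 used varying inhibitor, 10 nM enzyme, KOH stop, p-nitrophenol at 400 nm. Fit of vi/vo versus concentration; quadruplicate.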

[6] = target: T1, Tyrosine-protein phosphatase non-receptor type 1 (Homo sapiens); test: Inhibition of human recombinant PTP1B expressed in Escherichia coli TB1-catalyzed hydrolysis of p-nitrophenyl phosphate assessed as decrease in hydrolysis rate using 25 mM pNPP as substrate
In short: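 Rates at 37 °C, pH 7.0, with 25 mM pNPP (12.5-fold Km), with inhibitor at 2.5, 5.0, 10, 25, 50, 100 and 200 µM. Residual activity measured to test for partial inhibition; quadruplicate.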

[7] = target: T1, Tyrosine-protein phosphatase non-receptor type 1 (Homo sapiens); test: Reversible inhibition of human recombinant PTP1B expressed in Escherichia coli TB1 assessed as complete recovery of residual enzyme activity at 4 deg C at 100 uM after 1 hr
[8] = target: T1, Tyrosine-protein phosphatase non-receptor type 1 (Homo sapiens); test: Reversible inhibition of human recombinant PTP1B expressed in Escherichia coli TB1 assessed as complete recovery of residual enzyme activity at 37 deg C at 100 uM after 1 hr

SMILES: COc1ccc(Cl)cc1C(=O)NCCc1ccc(S(=O)(=O)NC(=O)NC2CCCCC2)cc1
Activity (Rattus norvegicus): Active

SMILES: COc1ccc2nc(NS(=O)(=O)c3ccc([N+](=O)[O-])cc3)sc2c1
Activity [1]: inactive

SMILES: CCOc1ccc2nc(NS(=O)(=O)c3ccc(Cl)cc3)sc2c1
Activity [1]: inactive

SMILES: CC(=O)Nc1ccc(S(=O)(=O)Nc2nc3ccc([N+](=O)[O-])cc3s2)cc1
Activity [1]: inactive

Continued, in another order:

Ki [2]: 20.4 µM | Activity [3]: Active | Activity [4]: Active | IC50 [5]: 40.9 µM | Activity [6]: Active | Activity [1]: Active | Activity [7]: Active | Activity [8]: Active
SMILES: CCOc1ccc2nc(NS(=O)(=O)c3ccc([N+](=O)[O-])cc3)sc2c1

Activity [1]: inactive
SMILES: O=[N+]([O-])c1ccc(S(=O)(=O)Nc2nc3ccc(Cl)cc3s2)cc1

Ki [2]: 7.1 µM | Activity [3]: Active | Activity [4]: Active | IC50 [5]: 19.5 µM | Activity [6]: Active | Activity [1]: Active | Activity [7]: Active | Activity [8]: Active
SMILES: Cc1ccc2nc(NS(=O)(=O)c3ccc([N+](=O)[O-])cc3)sc2c1
Activity (Rattus norvegicus; route intragastric): 27%
